Bioassay records deposited in PubChem by several laboratories.
PMI act = increases human mannose-6-phosphate isomerase activity | activation factor at 20 µM | 190,000 compounds, 0.005% hits | P34949 | purified human PMI, coupled resazurin fluorescence, 20 min; active compounds read high; 1 = vehicle control, 0 substrate-free wells;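 active = activation factor of 2 or more at 20 µM, relative to plate controls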
ROMK primary = modulates human ROMK potassium channel activity; P48048; Tet-inducible ROMK, thallium flux fluorescence; actives lie on both sides; B-score at 10 µM; 130,000 compounds, 2% hits; AID 1918;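 active = signal ratio slope over the read window, or its plate-corrected B-score, at least 3 SD from the plate mean, either direction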;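 also: B-score of the F/F0 ratio slope over 7 to 12 s after thallium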
ABCG2 block = blocks JC-1 efflux by human ABCG2 transporter | inhibition, % at 6.6 µM | Q9UNQ0 | AID 1325 | 190,000 compounds, 0.1% hits | IgMXP3 cells, flow cytometry;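 active = inhibition above 80%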;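 also: 0% = DMSO and 100% = nicardipine control wells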
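test system = two drug-resistant human cell lines, ABCG2 and ABCB1 | amount = 3 million cells/mL final, two lines in 1:1 ratio | reagent = JC-1 transporter substrate | doses = one concentration, 6.6 µM final | incubation = 10 min at 25 °C | signal = flow cytometric JC-1 green MFI at 530 nm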
Cl transport mod = KCC2 (human) Cl- transport modulation; B-score of Tl+ flux slope (higher = more flux/activation; lower = inhibition) at 10 µM; 190,000 compounds, 2.2% hits; AID 1456; KCC2 cells, thallium flux FluoZin-2 fluorescence; Q9H2X9;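 active = thallium flux slope and its plate-corrected score both differing from the plate sample mean at a set confidence after two filtering rounds, in either direction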;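 also: slope of fluorescence scaled to starting intensity during 10 to 20 s after thallium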
Target sequence (Q9H2X9 whole entry, looked up): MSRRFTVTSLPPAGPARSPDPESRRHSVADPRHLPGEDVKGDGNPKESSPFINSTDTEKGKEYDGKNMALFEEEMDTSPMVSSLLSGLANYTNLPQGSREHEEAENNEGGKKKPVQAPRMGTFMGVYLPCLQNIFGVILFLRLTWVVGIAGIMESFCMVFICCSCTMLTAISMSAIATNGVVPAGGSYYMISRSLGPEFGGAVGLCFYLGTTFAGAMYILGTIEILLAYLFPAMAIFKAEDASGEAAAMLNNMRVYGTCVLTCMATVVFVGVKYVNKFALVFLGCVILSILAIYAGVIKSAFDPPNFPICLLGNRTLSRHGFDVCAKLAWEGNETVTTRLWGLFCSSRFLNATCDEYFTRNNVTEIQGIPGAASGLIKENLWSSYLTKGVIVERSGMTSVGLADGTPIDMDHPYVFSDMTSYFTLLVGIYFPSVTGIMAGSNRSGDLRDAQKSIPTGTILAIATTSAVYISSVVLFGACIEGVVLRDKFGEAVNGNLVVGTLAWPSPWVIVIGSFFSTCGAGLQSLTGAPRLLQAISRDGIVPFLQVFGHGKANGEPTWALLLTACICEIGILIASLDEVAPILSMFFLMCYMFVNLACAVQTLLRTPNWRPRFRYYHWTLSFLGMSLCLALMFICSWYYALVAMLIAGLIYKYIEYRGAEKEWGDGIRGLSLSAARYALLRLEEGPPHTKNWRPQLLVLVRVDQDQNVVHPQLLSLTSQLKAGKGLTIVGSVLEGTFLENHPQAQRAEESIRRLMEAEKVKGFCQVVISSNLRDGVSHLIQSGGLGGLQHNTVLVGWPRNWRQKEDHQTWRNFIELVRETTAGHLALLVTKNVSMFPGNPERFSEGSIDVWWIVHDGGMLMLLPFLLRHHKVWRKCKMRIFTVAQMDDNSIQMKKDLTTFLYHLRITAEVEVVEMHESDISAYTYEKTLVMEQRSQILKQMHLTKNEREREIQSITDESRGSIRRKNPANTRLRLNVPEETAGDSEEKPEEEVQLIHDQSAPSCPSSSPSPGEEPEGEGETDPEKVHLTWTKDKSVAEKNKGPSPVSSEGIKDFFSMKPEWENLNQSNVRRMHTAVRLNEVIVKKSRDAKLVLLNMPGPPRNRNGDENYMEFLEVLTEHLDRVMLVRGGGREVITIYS
PMI act hi M6P = PMI (human) activation, high substrate. activation factor at 20 µM. 190,000 compounds, 0.34% hits. coupled PMI enzyme assay, resazurin fluorescence, 20 min; active compounds read high; 1 = untreated enzyme, 0 = substrate-free blank. P34949;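 active = activation factor of 2 or more at 20 µM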
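Test system: human phosphomannose isomerase with PGI, G6PDH, diaphorase coupling enzymes; amount: 15 ng/mL PMI; incubation: enzyme reaction with compound 20 min at room temperature; technique: resorufin fluorescence (Ex 544/Em 590 nm) from resazurin via diaphorase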
ABCB1 block = blocks JC-1 efflux by human ABCB1 transporter | CCRF-Adr cells, flow cytometry | inhibition, % at 6.6 µM | P08183 | 190,000 compounds, 0.067% hits; in the data active = inhibition above about 40%;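 also: 0% = vehicle and 100% = reference inhibitor; higher value means more JC-1 retained so stronger ABCB1 efflux block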
KCC2 sec1 = KCC2 (human) modulation, secondary assay. shares compounds with Cl transport mod. HEK293-KCC2, thallium flux, FluoZin2 fluorescence; active compounds read high. normalised thallium flux (F/F0 slope) at 10 µM. 3,700 compounds, 15% hits;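 active = thallium flux slope above the same plate's solvent-only control mean plus 3 SD; inconclusive = the two replicate wells disagree; inactive = no significant difference from solvent-only control wells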
KCC2 bumet counter = thallium flux despite bumetanide block in KCC2 cells, secondary assay 3 | shares compounds with Cl transport mod | HEK293-KCC2 + bumetanide/ouabain, thallium flux FluoZin2; active compounds read high | normalized thallium flux at 10 µM | 3,700 compounds, 49% hits | AID 1714;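 active = thallium entry rate above the same plate's blocked-transporter control wells by more than 3 SD; inconclusive = the two repeat wells disagree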;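 also: raw slope of fluorescence over initial fluorescence between 10 and 20 s after thallium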
KCC2 secondary2 = confirmation of human KCC2 transport modulators. shares compounds with Cl transport mod. 3,700 compounds, 23% hits. HEK293-KCC2, thallium flux FluoZin2 fluorescence; actives lie on both sides; F/F0 rise rate, 10–20 s post-thallium. normalized thallium flux at 10 µM;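 active = thallium flux slope more than 3 SD above or below the plate's solvent-only control mean, mostly below; inconclusive = the two repeat wells disagreed; inactive = no significant shift from solvent-only controls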;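 also: raw slope with 0.1% DMSO as baseline and bumetanide as block control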
HEK293 Tl flux = counter-screen for KCC2 modulators: effect in parental HEK293 cells; 3,700 compounds, 46% hits; thallium flux rate (normalised fluorescence) at 10 µM; shares compounds with Cl transport mod; thallium flux FluoZin2, ouabain; baseline-ratio fluorescence slope, 10–20 s after thallium;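 active = thallium flux rate significantly above the same plate's solvent-only control wells, beyond their mean plus 3 SD; inconclusive = the two replicate wells gave conflicting results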
KCC2 ouabain = confirmation of human KCC2 modulators with ouabain | shares compounds with Cl transport mod | raw Tl+ flux slope (below DMSO = inhibition, above = activation) at 10 µM | 3,700 compounds, 48% hits | HEK293-KCC2, thallium flux FluoZin2 fluorescence; bidirectional: low = inhibitor, high = activator;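 active = thallium flux slope beyond 3 SD from same-plate DMSO control mean in most replicates, usually higher, sometimes lower; inconclusive = repeat tests gave conflicting results; inactive = no significant difference from controls in most replicates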;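 also: slope of initial-normalized fluorescence between seconds 10 and 20 after thallium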
HEK293 Tl flux2 = parental HEK flux effect, counter-screen 2. shares compounds with Cl transport mod. HEK293 parental, thallium flux FluoZin-2 fluorescence slope. thallium flux slope at 10 µM. 3,700 compounds, 33% hits. AID 1718;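 active = thallium flux slope above the same plate's solvent-control mean plus 3 SD in both duplicate wells; inconclusive = duplicate wells that disagreed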;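 also: run without ouabain in cells lacking the KCC2 cotransporter; slope of fluorescence scaled to its starting value between 10 and 20 s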
Active calls of the source: *. Hits are enriched below; roughly 3.3% of the tested compounds scored in any of these assays.

Screening O=C(Nc1nc2ccsc2c(=O)s1)c1ccc(F)cc1 returned ROMK primary -0.53, Cl transport mod 3.8*, KCC2 sec1 0.01, KCC2 bumet counter inconclusive, KCC2 secondary2 0.032, HEK293 Tl flux 0.011*, KCC2 ouabain 0.021 and HEK293 Tl flux2 0.012.
For Cc1ccc(C2N(c3ccccc3)C(=S)N3CCCN23)cc1 (centres undefined) the results were PMI act 1.1, ROMK primary 2.4, ABCG2 block 3, PMI act hi M6P 1, ABCB1 block 1, KCC2 sec1 0.0083, KCC2 bumet counter 0.0049, KCC2 secondary2 0.034, HEK293 Tl flux 0.0037, KCC2 ouabain 0.02 and HEK293 Tl flux2 0.011.
`O=C(O)CNc1nc(-c2ccccc2)nc2c1oc1ccccc12` gave ROMK primary 0.88, KCC2 sec1 0.0066, KCC2 bumet counter 0.0053, KCC2 secondary2 0.029, HEK293 Tl flux 0.0077, KCC2 ouabain 0.019 and HEK293 Tl flux2 0.01.
CC(=O)Nc1ccc(NC(=O)CN(C)CC(=O)Nc2ccccc2Br)cc1 was read as PMI act 1.1, ROMK primary 0.95, ABCG2 block -1, Cl transport mod -1.4, PMI act hi M6P 1.1 and ABCB1 block 0.
CCNC(=S)NN=C1c2ccccc2-c2ccccc21 was read as PMI act 1.1, ROMK primary 0.87, ABCG2 block 0, Cl transport mod 34*, PMI act hi M6P 1.1, ABCB1 block 0, KCC2 sec1 0.018*, KCC2 bumet counter 0.051*, KCC2 secondary2 0.033, HEK293 Tl flux 0.067*, KCC2 ouabain 0.047* and HEK293 Tl flux2 0.016*.
`N#Cc1c(NC(=O)c2ccccc2Cl)n(Cc2ccccc2)c2nc3ccccc3nc12` gave PMI act 0.7, ABCG2 block 11, Cl transport mod -4.6*, PMI act hi M6P 0.7, ABCB1 block -2, KCC2 sec1 0.0076, KCC2 bumet counter 0.0062, KCC2 secondary2 0.029, HEK293 Tl flux 0.0051*, KCC2 ouabain 0.014* and HEK293 Tl flux2 0.009.
For COC(=O)c1sccc1NC(=S)N1CCC(C)CC1 the results were PMI act 0.9, ROMK primary -0.24, ABCG2 block 21, PMI act hi M6P 0.9, ABCB1 block 1, KCC2 sec1 0.0081, KCC2 bumet counter 0.0049, KCC2 secondary2 0.027, HEK293 Tl flux 0.0074, KCC2 ouabain 0.018 and HEK293 Tl flux2 0.0096.
Screening O=C(CCc1ccccc1)NNC(=O)Cc1ccccc1 returned PMI act 1, ROMK primary -0.49, ABCG2 block 2, Cl transport mod 0.11, PMI act hi M6P 1 and ABCB1 block 0.
Screening CCOC(=O)Cc1csc(NC(=S)NC(=O)c2ccc(Cl)cc2)n1 returned PMI act 1, ROMK primary 0.089, ABCG2 block 5, Cl transport mod 10*, PMI act hi M6P 1, ABCB1 block 0, KCC2 sec1 0.0075, KCC2 bumet counter 0.043*, KCC2 secondary2 0.042*, HEK293 Tl flux 0.042*, KCC2 ouabain 0.058* and HEK293 Tl flux2 0.02*.
For O=c1[nH]c2ccccc2nc1-c1ccccc1 the results were Cl transport mod 0.36.
O=C(NCC1CCCO1)c1ccc(CSCc2cccc(F)c2)o1 (centres undefined) was read as PMI act 1, ROMK primary 1.2, ABCG2 block 6, Cl transport mod -0.65, PMI act hi M6P 1 and ABCB1 block 0.
Cc1cc(C)cc(NC(=S)NCc2cccn2C)c1 was read as PMI act 1, ABCG2 block 1, Cl transport mod -0.12, PMI act hi M6P 1 and ABCB1 block 0.
`C=CCn1c(C)cc(C(=O)CSc2nnc(NCc3ccccc3)s2)c1C` gave PMI act 1.1, ROMK primary 0.083, ABCG2 block 0, Cl transport mod -2.7*, PMI act hi M6P 1, ABCB1 block 0, KCC2 sec1 0.0067, KCC2 bumet counter 0.0047, KCC2 secondary2 0.035, HEK293 Tl flux inconclusive, KCC2 ouabain inconclusive and HEK293 Tl flux2 0.011.
`CCOC(=O)COc1ccc(/C=C2\NC(=S)N(CC)C2=O)cc1` gave PMI act 1.1, ROMK primary -0.8, ABCG2 block -4, Cl transport mod -6.2*, PMI act hi M6P 1, ABCB1 block -1, KCC2 sec1 0.0068, KCC2 bumet counter 0.011*, KCC2 secondary2 0.029, HEK293 Tl flux 0.0066, KCC2 ouabain 0.014* and HEK293 Tl flux2 0.01.
For COC(=O)c1sccc1NC(=S)NCc1ccc(Cl)cc1 the results were Cl transport mod 160*, KCC2 sec1 0.07*, KCC2 bumet counter 0.16*, KCC2 secondary2 0.058*, HEK293 Tl flux inconclusive, KCC2 ouabain 0.12* and HEK293 Tl flux2 0.058*.
For O=C(Nc1ccc(Br)cc1F)c1sccc1-n1cccc1 the results were PMI act 1, ROMK primary -1.2, ABCG2 block 0, Cl transport mod -1.2, PMI act hi M6P 1, ABCB1 block 0, KCC2 sec1 0.0078, KCC2 bumet counter 0.0048, KCC2 secondary2 0.033, HEK293 Tl flux 0.0082, KCC2 ouabain 0.02 and HEK293 Tl flux2 0.011.
